HCT116 bCat-KO = beta-catenin-lacking colon tumor cell growth suppression; actives 1.5% (n = 140,000); viability, % at 10 µM; HCT116 beta-catenin knockout viability, CellTiter-Glo, 60 h; stronger effect = lower value;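 active = viability at or under a set limit, the compound median less 4 SD, cut at about 6% in these data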;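 note: 0% = Hyamine 1622 control at 20 µM and 100% = untreated cell control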
HUVEC prolif 384 = blocks proliferation of human endothelial cells; actives 1.1% (n = 86,000); HUVEC proliferation, CellTiter-Glo luminescence, 72 h; stronger effect = lower value; viability, % at 10 µM (by protocol); AID 648;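 active = viability at or below 30%; inactive = viability above 30%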;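 note: 100% = median luminescence of DMSO-only cell control wells on each plate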
H69AR growth 86K = blocks growth of human H69AR lung tumor cells. viability, % at 10 µM. AID 598. actives 6% (n = 85,000). H69AR lung tumor viability, ATP luminescence, 72 h; stronger effect = lower value;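 active = viability at or below 40%; inactive = viability above 40%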;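 note: multidrug resistant small cell line overexpressing MRP-1 efflux transporter; 100% = mean luminescence of untreated control wells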
Fibroblast inh = blocks proliferation of human lung fibroblasts | LL 47 human lung fibroblast viability, ATP luminescence; stronger effect = lower value | actives 1.1% (n = 85,000) | AID 719 | viability, % at 10 µM;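 active = viability at or below 50% in the single dose screen; inactive = viability above 50%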;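 note: compound exposure lasted 72 h before the ATP readout; 100% = median luminescence of untreated cell-only wells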
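Material: human lung fibroblast line LL 47, low passage; Evaluation: viability percentage against median untreated-cell control; Buffer or medium: 15% FBS in IMEM; Incubation: 72 h compound exposure at 37 °C after overnight plating; Dosing: 0.1% DMSO in all compound wells; Measured by: CellTiter-Glo luminescence.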
PTEN del growth = PTEN-deleted cell growth suppression | HCT116 PTEN-null viability, CellTiter-Glo, 60 h; stronger effect = lower value | viability, % at 10 µM | actives 1.2% (n = 140,000);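 active = viability at or below a set limit, 4 SD under the median of all tested compounds, cut at about 3.7% in these data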;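 note: PTEN knockout HCT116 line with beta catenin targeted HCT116 as companion control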
Numbers without * were called inactive. The sample as a whole holds a higher share of hits than the screen did.

CC1CCCCC1NC(=O)CN1C(=O)NC(Cc2ccccc2)(Cc2ccccc2)C1=O (stereo not drawn) was read as HCT116 bCat-KO 100.2 and PTEN del growth 92.7.
Cc1ccc(O)c(/C=N/NC(=O)c2[nH]ncc2Br)c1 was read as HCT116 bCat-KO 9.7 and PTEN del growth 14.3.
`CCOC(=O)c1c(CSc2ccccc2)n(C)c2cc(Br)c(OCC(O)CNC(CO)(CO)CO)cc12` (stereo not drawn) gave HCT116 bCat-KO 1.5* and PTEN del growth 2.1*.
`CCn1c(=O)c2c(O)cc(=O)oc2c2ccccc21` gave HCT116 bCat-KO 88.2 and PTEN del growth 83.1.
Oc1c(Cl)cc(Cl)cc1Sc1cc(Cl)cc(Cl)c1O was read as HCT116 bCat-KO 4.0*, HUVEC prolif 384 32.7, H69AR growth 86K 13.8*, Fibroblast inh 84.2 and PTEN del growth 4.3.
CCOC(=O)c1ccc(NC(=O)C2CCN(S(=O)(=O)CC)CC2)cc1 was read as HCT116 bCat-KO 108.2, HUVEC prolif 384 87.5, H69AR growth 86K 70.1, Fibroblast inh 96.5 and PTEN del growth 105.0.
Screening COc1cccc(OC)c1OCCCOc1ccc(C)cc1Br returned HCT116 bCat-KO 86.8 and PTEN del growth 82.5.
`CSc1cccc(-n2cc(-c3ccc4c(c3)OCO4)[nH]c2=O)c1` gave HCT116 bCat-KO 21.2, HUVEC prolif 384 52.4, H69AR growth 86K 25.1*, Fibroblast inh 70.0 and PTEN del growth 22.1.
For CCC(C)n1ncn(-c2ccc(N3CCN(c4ccc(OCC5COC(Cn6cncn6)(c6ccc(Cl)cc6Cl)O5)cc4)CC3)cc2)c1=O (stereo not drawn) the results were HUVEC prolif 384 17.6*, H69AR growth 86K 61.8 and Fibroblast inh 72.3.
CCOC(=O)c1c(NC(=O)CN2CCCCC2)sc2c1CCCC2O (stereo not drawn) was read as HCT116 bCat-KO 70.0, HUVEC prolif 384 72.8, H69AR growth 86K 20.2*, Fibroblast inh 91.7 and PTEN del growth 76.0.
`COc1ccccc1NC1=C(N2CCCCC2)C(=O)c2ccccc2C1=O` gave HCT116 bCat-KO 3.1* and PTEN del growth 5.3.
`C=CCn1c(SCC(=O)Nc2ccccc2OC)nnc1-c1ccco1` gave HCT116 bCat-KO 69.2, HUVEC prolif 384 83.8, H69AR growth 86K 87.4, Fibroblast inh 91.3 and PTEN del growth 71.2.
For CCC(CC)C(=O)Nc1cc(C)c2c(=O)oc3ccccc3c2n1 the results were HCT116 bCat-KO 60.8, HUVEC prolif 384 79.0, H69AR growth 86K 52.1, Fibroblast inh 97.7 and PTEN del growth 53.6.
COc1cccc(-c2nnc3sc(-c4ccc(C)cc4)nn23)c1 was read as HCT116 bCat-KO 49.6 and PTEN del growth 48.0.
Screening O=C(c1cc(-c2ccncc2)nc2ccc(Br)cc12)N1CCN(c2ccccn2)CC1 returned HCT116 bCat-KO 60.1, HUVEC prolif 384 56.6, H69AR growth 86K 21.9*, Fibroblast inh 93.6 and PTEN del growth 63.4.
Oc1oc(-c2ccccc2)nc1C=Nc1cccc2ccccc12 was read as HCT116 bCat-KO 91.5, HUVEC prolif 384 66.8, H69AR growth 86K 20.4*, Fibroblast inh 93.6 and PTEN del growth 90.5.
Cc1cc(C)n(-c2ccc(C(=O)OCC(=O)Nc3ccc(Cl)cc3[N+](=O)[O-])cc2)n1 was read as HCT116 bCat-KO 95.4 and PTEN del growth 80.8.
CCCc1nc2ccccc2c(C(=O)OCC(=O)Nc2ccc(S(=O)(=O)N3CCOCC3)cc2)c1CC was read as HCT116 bCat-KO 35.9, HUVEC prolif 384 65.7, H69AR growth 86K 5.8*, Fibroblast inh 78.6 and PTEN del growth 27.5.
Screening O=C(Nc1ccc(N2CCOCC2)cc1)C1CCCN(S(=O)(=O)c2cccc(C(F)(F)F)c2)C1 (stereo not drawn) returned HCT116 bCat-KO 75.5, HUVEC prolif 384 48.7, H69AR growth 86K 68.6, Fibroblast inh 70.7 and PTEN del growth 70.6.
For COC(=O)N/N=C/c1cn(Cc2c(Cl)cccc2Cl)c2ccccc12 the results were HCT116 bCat-KO 79.2 and PTEN del growth 79.7.

Screening results as filed in PubChem BioAssay.
